# Source: ChEMBL document CHEMBL3763129 (Bioorg Med Chem Lett, 2016)
# Calls of active or inactive are those of the source. The rule behind the calls is not given here.
# Columns and labels:
# [1] = test system: BXPC-3; assay: Antiproliferative activity against human BxPC3 cells assessed as cell viability at 10 uM after 48 hrs by MTS assay; type: functional, cell-based
# [2] = test system: ASPC1; assay: Antiproliferative activity against human AsPC1 cells assessed as cell viability at 10 uM after 48 hrs by MTS assay; type: functional, cell-based
# [3] = test system: MIA PaCa-2; assay: Antiproliferative activity against human MIAPaCa2 cells assessed as cell viability at 10 uM after 48 hrs by MTS assay; type: functional, cell-based
# [4] = Cytotoxicity against human MCF10A cells assessed as cell viability at 10 uM after 48 hrs by MTS assay; type: cell-based; conditions: mcf-10a
# [5] = test system: ASPC1; assay: Antiproliferative activity against human AsPC1 cells assessed as cell viability at 0.01 to 10 uM after 48 and 72 hrs by MTS assay; type: functional, cell-based
# [6] = test system: BXPC-3; assay: Antiproliferative activity against human BxPC3 cells assessed as cell viability at 0.01 to 10 uM after 48 and 72 hrs by MTS assay; type: functional, cell-based
# [7] = test system: MIA PaCa-2; assay: Antiproliferative activity against human MIAPaCa2 cells assessed as cell viability at 0.01 to 10 uM after 48 and 72 hrs by MTS assay; type: functional, cell-based
# [8] = Cytotoxicity against human MCF10A cells assessed as cell viability at 0.01 to 10 uM after 48 and 72 hrs by MTS assay; type: cell-based; conditions: mcf-10a
# [9] = biological target: Proto-oncogene tyrosine-protein kinase Src (Homo sapiens) (UniProt P12931); assay: Binding affinity to Src kinase SH2 domain (unknown origin) at 25 uM by STD-NMR spectroscopy
# In short: (§1)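 STD-NMR on recombinant SH2 (SUMO-fusion expressed in E. coli Rosetta2, Ni-purified, tag cleaved) in 100% D2O with trace DMSO-d6; 50 ms Gaussian saturation pulse, saturation and delay times 5.0 s, 16 scans with 720 averages; ligand/protein ratio 5:1 or 20:1 depending on compound.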
# [10] = biological target: T1, Calmodulin/Proto-oncogene tyrosine-protein kinase Src (Homo sapiens) (UniProt P12931+P0DP23); assay: Inhibition of human CaM/Src kinase SH2 domain interaction assessed as apparent association of CaM-Src kinase SH2 domain at 10 fold excess compound concentration by isothermal titration calorimetry; type: protein assay
# In short: (§2)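 ITC at 27°C: SH2 (0.02mM) premixed with compound in DMSO in cell, titrated with CaM (0.2mM, DMSO matched), 20µl per injection, 300 s spacing; both proteins dialyzed overnight in 10mM Bis-Tris pH6.5, 50mM NaCl, 1mM CaCl2, 0.1mM TCEP; recombinant proteins from E. coli, SUMO tag removed.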
# [11] = biological target: Calmodulin-1 (Homo sapiens) (UniProt P0DP23); assay: Binding affinity to human calmodulin by isothermal titration calorimetry
# [12] = biological target: Proto-oncogene tyrosine-protein kinase Src (Homo sapiens) (UniProt P12931); assay: Binding affinity to Src kinase SH2 domain (unknown origin) at 100 uM by STD-NMR spectroscopy; in short: as §1
# [13] = biological target: T1, Calmodulin/Proto-oncogene tyrosine-protein kinase Src (Homo sapiens); assay: Inhibition of human CaM/Src kinase SH2 domain interaction assessed as apparent association of CaM-Src kinase SH2 domain at 25 fold excess compound concentration by isothermal titration calorimetry; type: protein assay; in short: as §2
# [14] = test system: MIA PaCa-2; assay: Cytotoxicity against human MIAPaCa2 cells at 1 to 50 uM after 8 days by calcein-AM staining based fluorescence analysis; type: functional, cell-based
# In short: (§3)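 3D microtumors: 10K MiaPaCa-2 cells in ice-cold HuBiogel (3 mg/ml), 2 mm beads polymerized 5 min at 37C, cultured up to 14 days in DMEM/10% FBS; compound 1–50 µM added every other day (final 5% FBS, 0.5% DMSO); media or DMSO controls; day 1, 7, 14 Calcein-AM (1.0µM) live imaging; proliferation by CellTiter Glo relative to DMSO; 6–8 beads/group.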
# [15] = test system: MIA PaCa-2; assay: Cytotoxicity against human MIAPaCa2 cells at 1 to 50 uM after 8 days by CellTiter Glo assay; type: functional, cell-based; in short: as §3
SMILES,Activity [9],Ka [10] [×10⁶ /M],Activity [11],Activity [12],Ka [13] [×10⁶ /M],Activity [1],Activity [2],Activity [3],Activity [4],Activity [5],Activity [6],Activity [7],Activity [8],Activity [14],Activity [15]
COc1ccc(-c2n[nH]c(NC(=O)c3cccc(S(=O)(=O)N4CCc5ccccc54)c3)n2)cc1,–,–,–,–,–,Active,Active,Active,Toxic,–,–,–,–,–,–
CC/C(=C(\c1ccccc1)c1ccc(OCCN(C)C)cc1)c1ccccc1,–,–,–,–,–,Active,Active,Active,–,–,–,–,–,–,–
Cc1ccc(Cc2cnc(NC(=O)c3ccc(-n4ccnc4)cc3)s2)cc1,–,–,–,–,–,Active,Active,Active,–,–,–,–,–,–,–
N#Cc1ccc(Cc2cnc(NC(=O)CCc3ccc4c(c3)OCO4)s2)cc1,–,–,–,–,–,Active,Active,Active,Toxic,–,–,–,–,–,–

# Further lines, with some results ahead:
Activity [9],Ka [10] [×10⁶ /M],Activity [11],Activity [12],Ka [13] [×10⁶ /M],SMILES,Activity [1],Activity [2],Activity [3],Activity [4],Activity [5],Activity [6],Activity [7],Activity [8],Activity [14],Activity [15]
Active,2.49,inactive,–,–,O=C(Nc1ccc(C(=O)O)cc1)Nc1ccc(-c2nc(N3CCOCC3)nc(N3CCOCC3)n2)cc1,Active,Active,Active,Toxic,Active,Active,Active,Toxic,–,–
–,–,inactive,Active,2.03,OC[C@@H]1O[C@H](n2cnc3c(NCc4ccco4)ncnc32)[C@H](O)[C@@H]1O,Active,Active,Active,Toxic,Active,Active,Active,Toxic,–,–
–,–,inactive,–,–,Cc1nc2ccccn2c1-c1csc(Nc2ccc(C(=O)O)cc2)n1,Active,Active,Active,Toxic,–,–,–,–,–,–
–,–,inactive,–,–,O=C1COc2ccc(C(=O)/C=C/c3cc(F)cc4c3OCOC4)cc2N1,Active,Active,Active,Toxic,–,–,–,–,Active,Active
